This is an account of results in paper PMC10955609 (Clinical and Translational Science, 2024).

A value given as a limit tells only on which side of the number the result lay.

The subject of series [1] is imiquimod (IMQ)-induced skin inflammation (TLR7 activation). The experiment in a line: IMQ skin challenge: skin perfusion. Particulars: for Erythema: GMR of treatment effect vs. placebo (90% CrI): same dosing; for Clinical evaluation of skin reactions (visual grading): vs placebo. Format: in vivo, human. Summed up: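 Healthy men (12 per arm) took test compound (120 or 100 mg), placebo or prednisolone 20 mg b.i.d. orally for 7 days. From Day 3, 5% imiquimod cream (100 mg) went daily on tape-stripped back skin under 12-mm occlusion chambers for 3 days. Erythema (3D imaging), LSCI perfusion and CEA were read at baseline, 24, 48 and 72 h. Bayesian repeated-measures ANCOVA used log-transformed change from baseline.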

Series [2] has the same test system. The experiment in a line: Skin suction blister fluid analysis after IMQ challenge. The class given is in vivo, human. Particulars: for Responses of CD8+ T cells and dendritic cells in suction blister fluid: 72 h after start of IMQ challenge; for IMQ-driven IP-10 and MxA in skin suction blister exudate: analysis on Day 6. Summed up:
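Suction blisters were raised by negative-pressure device on imiquimod-inflamed back skin at baseline and 24, 48 and 72 h after challenge start. Subjects were healthy men, 12 per arm, on oral twice-daily treatment begun 2 days before challenge. Blister fluid was analysed for immune cell subsets by flow cytometry and for cytokines/chemokines by multiplex immunoassay.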

For series [3], the system named is LPS-driven systemic inflammation (TLR4 activation). The experiment in a line: Systemic intravenous LPS challenge. The class given is in vivo, human. The note with it: for Anti-inflammatory cytokine IL-10 after LPS challenge / IL-6 (blood): GMR of treatment effect vs. placebo (90% CrI) / TNF-α (blood): GMR of treatment effect vs. placebo (90% CrI) / Suppression of circulating TNF-α response vs. placebo / LPS-induced increases in IL-8, CRP and procalcitonin: i.v. LPS challenge; for Anti-inflammatory cytokine IL-10 after LPS challenge / LPS-driven increases in systolic blood pressure and pulse rate: compared with placebo; for IL-6 (blood): GMR of treatment effect vs. placebo (90% CrI) / TNF-α (blood): GMR of treatment effect vs. placebo (90% CrI): same dosing; for Mild increase in core temperature after LPS: 2–6 h after i.v. LPS challenge; for Suppression of circulating TNF-α response vs. placebo: averaged 0.5 to 6 h after LPS; for LPS-induced increases in IL-8, CRP and procalcitonin: vs placebo. Summed up: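 On Day 7 of twice-daily oral treatment (12 healthy men per arm), purified E. coli O113 LPS 1 ng/kg in glucose 2.5%–NaCl 0.45% was given as a 2-min i.v. infusion. Hydration infusion ran from 2 h before to 6 h after. Cytokines, acute phase proteins, leukocytes, pulse, blood pressure and temperature were followed from 0.5 to 24 h. Bayesian repeated-measures ANCOVA gave GMR vs placebo (90% CrI).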

Series [4] relates to IL-1β-induced cytokines. The note with it: upregulation in comparison with vehicle control also reported; cited from earlier work.
The conditions of series [5]: 120 mg b.i.d. BAY1834845, 100 mg b.i.d. BAY1830839; ref multiple ascending dose phase I studies; cited from earlier work.
Series [6] has as its system LPS (TLR4)-driven TNF-α release in whole blood. The note with it: 120 mg b.i.d. BAY1834845, 100 mg b.i.d. BAY1830839; ref multiple ascending dose phase I studies; cited from earlier work.
Series [7] concerns imiquimod (IMQ)-induced psoriasis. The note with it: mice, compared with vehicle; cited from earlier work.
The nature of series [8]: PK in plasma and skin suction blister fluid. Format: in vivo, human. Particulars: for Individual suction blister fluid versus plasma ratio, geometric mean (CV): Day 6; for Total concentration in blister fluid, geometric mean (CV): Day 6, 2–4 h after drug intake, unchallenged skin. Summed up: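 Healthy men, 12 per arm, took test compound orally twice daily for 7 days. Total drug was measured in plasma and suction blister fluid on Day 6, […], and reported as geometric mean (CV). Blister-fluid-to-plasma ratios were calculated per subject.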

In series [9] the test system is LPS (TLR4 agonist)-driven cytokine release in whole blood. The experiment in a line: Ex vivo whole blood challenge with LPS. The class given is cell-based, human. The method, boiled down: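 Blood was drawn from healthy men, 12 per arm, at two baselines (Day −1, Day 1) and on Day 6 of oral twice-daily dosing. Challenges were run in duplicate at 37°C for 24 h: LPS 0.1 ng/mL or R848 0.35 μg/mL in prefilled culture tubes, and IL-1β 125 ng/mL in sodium heparin tubes. Supernatant cytokines were measured by multiplex immunoassay.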

Series [10] is described as follows: Safety monitoring. The class given is in vivo, human. The note with it: safety analysis set; BAY groups N = 13, prednisolone N = 12; 7 days b.i.d.

`C[C@]12C=CC(=O)C=C1CC[C@@H]1[C@@H]2[C@@H](O)C[C@@]2(C)[C@H]1CC[C@]2(O)C(=O)CO` [Prednisolone, prednisolone, reference compound]: the “Erythema: GMR of treatment effect vs. placebo (90% CrI)” value (“Erythema: GMR … (90% CrI)” below) in series [1] is recorded as 0.86 (0.69, 1.02). In addition, the “Erythema: GMR … (90% CrI)” value in series [1] (listed as prednisolone) stood at 0.86. In [2], the “Responses of CD8+ T cells and dendritic cells in suction blister fluid” value is “suppressed”; the “IMQ-driven IP-10 and MxA in skin suction blister exudate” value (“IMQ-driven IP-10 and MxA” below) is on record as “strongly suppressed”. For the same compound, the “Responses of NK cells and classical monocytes in suction blister fluid” value in series [2] (72 h post-challenge, after preceding increase up to 48 h) is “markedly suppressed”. Moreover, in series [3], the “Anti-inflammatory cytokine IL-10 after LPS challenge” value is on record as “induced”; the “IL-6 (blood): GMR of treatment effect vs. placebo (90% CrI)” value (“IL-6 (blood): GMR … (90% CrI)” below) is 0.31 (0.21, 0.41); the “TNF-α (blood): GMR of treatment effect vs. placebo (90% CrI)” value (“TNF-α (blood): GMR … (90% CrI)” for short) is listed as 0.31 (0.20, 0.41).

In the case of `CC[C@@H]1[C@H](F)C(=O)N[C@@H]1COc1nccc2cc(C(N)=O)c(OC)cc12` [PF‐06650833], the “Effects on IL-1β-induced cytokines” value in [4] is reported as “weak effects”.

For the compound `CC(C)(O)c1cc2nn(CCS(C)(=O)=O)cc2cc1NC(=O)c1cccc(C(F)(F)F)n1` [BAY1834845, zabedosertib], in [5], the Systemic exposure was 5.2 (19.4%) mg/L. Further, the “Mean suppression of TNFα (TLR4-cytokine release in ex vivo whole blood assay)” value in [6] is on record as 40%. Moreover, the “Severity of psoriasis-like lesions; extent of erythema, skin thickening and scaling” value in series [7] was “significantly reduced”. In series [1], the “Erythema: GMR … (90% CrI)” value was determined as 0.75 and the “Clinical evaluation of skin reactions (visual grading)” value is reported as “less severe inflammatory reaction”. In addition, the “Erythema: GMR … (90% CrI)” value in [1] (listed as BAY 1834845) is recorded as 0.75 (0.60, 0.89). In series [8], the “Individual suction blister fluid versus plasma ratio, geometric mean (CV)” value is recorded as 0.43 (22.7%) and the “Total concentration in blister fluid, geometric mean (CV)” value is on record as 2.6 (32.3%) mg/L. Besides, in series [2], the “Responses of CD8+ T cells and dendritic cells in suction blister fluid” value is “suppressed”; the “IMQ-driven IP-10 and MxA” value is “strongly suppressed”. In series [9], the “Inhibition of TLR4-driven IL-6 in ex vivo whole blood challenge” value was “approximately 50%” and the “Inhibition of TLR4-driven TNF-α in ex vivo whole blood challenge” value is recorded as “approximately 50%”. In addition, in [3], the “Mild increase in core temperature after LPS” value is on record as “without suppressing”; the “LPS-driven increases in systolic blood pressure and pulse rate” value is “suppressed”; the “Suppression of circulating TNF-α response vs. placebo” value is no less than 80%; the “Anti-inflammatory cytokine IL-10 after LPS challenge” value is given as “did not lead to an increase”. Moreover, in series [3], the “LPS-induced increases in IL-8, CRP and procalcitonin” value is given as “inhibited”; the “IL-6 (blood): GMR … (90% CrI)” value is listed as 0.27 (0.18, 0.36); the “TNF-α (blood): GMR … (90% CrI)” value was 0.20 (0.13, 0.27).

Consider `CC(C)(O)CCn1cc2cc(NC(=O)c3cccc(C(F)(F)F)n3)c(C(C)(C)O)cc2n1` [BAY1830839], for which the Systemic exposure in series [5] is on record as 4.3 (42.8%) mg/L. In addition, in [6], the “Mean suppression of TNFα (TLR4-cytokine release in ex vivo whole blood assay)” value is 70%. In [7], the “Severity of psoriasis-like lesions; extent of erythema, skin thickening and scaling” value is given as “significantly reduced”. Also, in series [1], the “Erythema: GMR … (90% CrI)” value stood at 0.83 and the “Clinical evaluation of skin reactions (visual grading)” value is listed as “less severe inflammatory reaction”. Further, the “Erythema: GMR … (90% CrI)” value in series [1] (listed as BAY 1830839) is recorded as 0.83 (0.67, 0.99). In series [8], the “Individual suction blister fluid versus plasma ratio, geometric mean (CV)” value is on record as 0.59 (16.2%) and the “Total concentration in blister fluid, geometric mean (CV)” value is recorded as 3.0 (28.3%) mg/L. In series [2], the “Responses of CD8+ T cells and dendritic cells in suction blister fluid” value is reported as “suppressed”; the “IMQ-driven IP-10 and MxA” value is recorded as “strongly suppressed”. Moreover, in series [9], the “Inhibition of TLR4-driven IL-6 in ex vivo whole blood challenge” value amounted to 73% and the “Inhibition of TLR4-driven TNF-α in ex vivo whole blood challenge” value was 75%. Also, in series [3], the “Mild increase in core temperature after LPS” value is listed as “without suppressing”; the “LPS-driven increases in systolic blood pressure and pulse rate” value is on record as “suppressed”; the “Suppression of circulating TNF-α response vs. placebo” value is reported as no less than 80%; the “Anti-inflammatory cytokine IL-10 after LPS challenge” value is on record as “did not lead to an increase”. Moreover, in series [3], the “LPS-induced increases in IL-8, CRP and procalcitonin” value was “inhibited”; the “IL-6 (blood): GMR … (90% CrI)” value is given as 0.26 (0.17, 0.34); the “TNF-α (blood): GMR … (90% CrI)” value is recorded as 0.14 (0.09, 0.19). Moreover, the “Any treatment-emergent AE” value in [10] is on record as 8 (61.5%) n (%) of participants.
